Assay outcomes deposited in PubChem BioAssay by Johns Hopkins Ion Channel Center.
KCNK9 inh – human KCNK9 channel inhibition. Q9NPC2. HEK293 KCNK9, FluxOR thallium flux fluorescence; hits give low values. B-score at 10 µM. actives 1.2% (n = 310,000). AID 488922;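 active means ratio B-score over 3 SD below the library mean, with starting fluorescence within 5 SD of its mean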;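 further: negative B-score means less thallium flux so channel inhibition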
KCNK3 block – human KCNK3 channel inhibition, primary screen | CHO-KCNK3 thallium flux, FluxOR fluorescence; hits give low values | AID 602410 | B-score at 10 µM | O14649 | actives 0.84% (n = 340,000);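 active means B-score under library mean minus 4 SD, starting fluorescence ratio at most library mean plus 5 SD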;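 further: more negative B-score means stronger inhibition of thallium flux through KCNK3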
hERG rescue – hERG (human) protection from proarrhythmic block | activation (rescue from dofetilide block), less the hit threshold, % at 10 µM | actives 0.51% (n = 310,000) | CHO-hERG, FluxOR thallium flux, dofetilide IC70 present | Q12809;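 active means activation above the mean of controls blocked by dofetilide plus 5 SD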;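 further: thallium influx through hERG after potassium depolarization seen as dye fluorescence rise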
KCNQ1 pot – human KCNQ1 channel potentiation or activation. CHO-K1 KCNQ1, thallium flux FluxOR fluorescence; hits give high values. B-score at 10 µM. P51787. actives 0.35% (n = 310,000);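 active means fluorescence ratio B-score, a plate-corrected score, at least three library SD, with initial intensity B-score within 5 SD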
Target sequence (P51787 whole entry, looked up): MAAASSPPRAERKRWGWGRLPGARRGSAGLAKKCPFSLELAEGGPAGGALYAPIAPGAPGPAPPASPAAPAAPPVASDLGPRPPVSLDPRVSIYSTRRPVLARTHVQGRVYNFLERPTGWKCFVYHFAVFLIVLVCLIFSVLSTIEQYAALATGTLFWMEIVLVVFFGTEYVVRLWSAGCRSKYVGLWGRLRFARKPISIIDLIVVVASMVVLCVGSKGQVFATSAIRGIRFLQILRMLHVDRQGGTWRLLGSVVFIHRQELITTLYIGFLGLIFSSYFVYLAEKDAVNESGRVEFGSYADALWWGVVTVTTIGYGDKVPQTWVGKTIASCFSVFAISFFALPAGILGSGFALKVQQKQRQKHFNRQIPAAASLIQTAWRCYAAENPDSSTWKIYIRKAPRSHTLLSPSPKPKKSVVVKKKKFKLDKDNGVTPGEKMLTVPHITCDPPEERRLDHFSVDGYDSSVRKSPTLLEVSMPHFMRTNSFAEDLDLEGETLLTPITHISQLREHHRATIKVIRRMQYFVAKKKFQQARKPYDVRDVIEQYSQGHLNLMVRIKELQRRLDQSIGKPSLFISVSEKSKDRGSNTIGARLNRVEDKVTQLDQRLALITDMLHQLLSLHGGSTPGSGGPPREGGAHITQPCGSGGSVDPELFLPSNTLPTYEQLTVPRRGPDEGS
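Test system: CHO-K1 cells stably expressing KCNQ1 / Medium: assay buffer / Also added: depolarizing K+/Tl+ stimulus, K2SO4 and Tl2SO4 each 12.5 mM in 5x stock / Incubation: 90 min dye loading and 20 min compound exposure, both at room temperature / Signal: thallium influx via FluxOR fluorescence, kinetic imaging / Evaluation: B score of baseline-normalized fluorescence ratio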
KCNQ1 inh – human KCNQ1 channel inhibition. actives 1.3% (n = 310,000). B-score at 10 µM. CHO-K1 KCNQ1, FluxOR thallium flux fluorescence; hits give high values. P51787;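 active means compounds whose thallium flux B-score, printed positive for inhibition, exceeds three library SD while starting fluorescence stays within three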;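 further: channel opened by potassium depolarization with thallium stimulus after 20 min compound exposure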
Kir21 block – blocks the mouse Kir2.1 inward-rectifier potassium channel; HEK293-Kir2.1, FluxOR thallium flux fluorescence; hits give low values; P35561; actives 0.85% (n = 310,000); B-score at 10 µM;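 active means fluorescence ratio B-score at or below minus 3 SD of library scores, with starting-brightness B-score within 2 SD, cut at about -4.2 in these data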;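 further: channel flux triggered by added potassium and thallium sulfate stimulus; B-score of peak minus minimum fluorescence over baseline after thallium stimulus; more negative B-score means stronger Kir2.1 block with less thallium influx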
KCNK3 confirm – confirmation of human KCNK3 two-pore domain potassium channel inhibitors; shares compounds with KCNK3 block; CHO-KCNK3 thallium flux, FluxOR fluorescence; 0% buffer, 100% carvedilol maximal block; ratio percent of control, % at 10 µM; actives 99% (n = 2,400); AID 651638;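 active means ratio percent of control, averaged over triplicates, above buffer control mean plus 5 SD, cut at about 64% in these data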;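 further: ratio is the fluorescence rise from min to max over baseline after thallium stimulus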
KCNK3 uninduced – counter-screen for KCNK3 inhibitors: effect in non-induced cells | shares compounds with KCNK3 block | non-induced KCNK3 parental cells, FluxOR thallium flux; hits give low values | thallium flux ratio (lower = more inhibition) at 10 µM | actives 40% (n = 2,400);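 active means thallium flux ratio, averaged over three wells, more than 5 SD below the buffer control mean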;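 further: host cells are CHO cells without KCNK3 induction; ratio is peak minus trough fluorescence over baseline then normalized to buffer controls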
* = called active by the depositor; i = inactive; . = no result given. Most compounds without a hit are left out; they make up all but 3.7% or so of the library.

SMILES	KCNK9 inh	KCNK3 block	hERG rescue	KCNQ1 pot	KCNQ1 inh	Kir21 block	KCNK3 confirm	KCNK3 uninduced
CCN(c1ccc(OC)cc1)S(=O)(=O)c1ccc(-c2cc(C)no2)s1	i	-12*	0	i	i	-0.86	119*	i
COCc1cc(C)nc(SCc2ccc(Br)cc2)c1C#N	i	-11*	-8	i	i	0.14	106*	i
CCOc1cc(CNc2ccc(N3CCOCC3)cc2)cc(Br)c1OCC	i	i	-8	i	i	-0.08	.	.
O=C(NC1CCCCCC1)c1c2c(nc3ccccc13)CCN(Cc1ccccc1)C2	i	i	-11	i	i	-0.23	.	.
CCn1c(=O)c(C(=O)NCc2ccc(OC)cc2)c(O)c2ccccc21	i	i	-2	i	i	-1.1	.	.
Cc1ccc(NC(=O)CNc2cccc(S(=O)(=O)N3CCCCC3)c2)cc1F	-7.6*	i	-17	i	i	-3.2	96*	i
CC(=O)c1cccc(N(CC(=O)Nc2ccc(S(=O)(=O)N3CCCC3)cc2)S(C)(=O)=O)c1	i	-9.5*	-6	i	i	-0.07	0	i
O=C(CSc1ccc(Cl)cc1)N1CCC(c2nc3ccccc3s2)CC1	i	-8.8*	-14	i	i	0.26	127*	0.16*
CCOC(=O)C1CCCN(C(=O)Cn2ncc3c([nH]c4ccccc43)c2=O)C1 (configuration not stated)	i	i	-7	i	i	-1.6	.	.
CCOC(=O)CSc1cc(C(F)(F)F)nc(-c2ccccn2)n1	i	i	-7	i	i	2.3	.	.
Cc1nn(CCCC(=O)Nc2cc(Oc3ccccc3)cc([N+](=O)[O-])c2)c(C)c1[N+](=O)[O-]	i	-8.8*	-6	i	i	-1.2	124*	0.14*
COc1ccc(CCNC(=O)CN(c2ccc(OC)c(OC)c2)S(=O)(=O)c2ccc(C)cc2)cc1	i	i	-6	i	i	1.4	.	.
CC1C(=O)C(C)C(c2cc(Br)ccc2O)NC1c1cc(Br)ccc1O (configuration not stated)	.	i	.	.	.	.	.	.
O=C(Nc1ccccc1N1CCOCC1)c1cccc(NS(=O)(=O)c2ccc(F)c(F)c2)c1	i	-8.7*	-10	i	i	-1.2	94*	0.16*
CCOc1ccccc1C(=O)NCCCCNC(=O)c1ccccc1OCC	i	-9.8*	-13	i	i	0.76	94*	i
CC(C)(C)c1ccc(C(=O)/C(C#N)=C/c2cccs2)cc1	i	-12*	-5	i	6*	2.3	111*	i
COc1ccc(C(=O)CSC2=C(C#N)C3(CCCCC3)C(C#N)=C(N)N2)cc1	i	-10*	-22	i	i	-0.43	112*	0.12*
COCc1cc(C)nc(SCc2ccc(F)cc2)c1C#N	i	i	-2	i	i	-1.1	.	.
CC(=O)N1N=C(c2cccc([N+](=O)[O-])c2)OC1c1ccc(Cl)cc1Cl (configuration not stated)	i	i	-3	i	i	1.9	.	.
CCOc1ccccc1N(CC)C(=O)c1ccc2c(=O)n3c(nc2c1)CCCCC3	i	i	-7	i	i	0.3	.	.
FC(F)(F)C1=Nc2cccc3cccc(c23)N1	.	-13*	.	.	.	.	127*	0.11*
COc1ccc(-c2csc(Nc3cc(C)ccn3)n2)cc1OC	i	i	-2	i	i	-0.16	.	.
CCN(CC(=O)Nc1ccc(OC)cc1)C(=O)Cc1coc2cc(C)c(C)cc12	.	i	.	.	.	.	.	.
COc1ccccc1NC(=O)c1ccccc1Oc1ccccc1	i	-8.8*	-8	i	i	0.03	122*	0.12*
C=C(C)CSc1nc(N)cc(=O)[nH]1	i	-21*	-1	i	i	-0.07	67*	i
SMILES	KCNK9 inh	KCNK3 block	hERG rescue	KCNQ1 pot	KCNQ1 inh	Kir21 block	KCNK3 confirm	KCNK3 uninduced
Cc1[nH]n(-c2ccccc2)c(=O)c1N=Nc1ccccc1O	i	i	-3	i	i	-1.2	.	.
Cc1csc(SCC(=O)c2cc(C)n(Cc3cccs3)c2C)n1	i	-9.5*	-7	i	i	-0.93	133*	0.14*
O=C1OC(c2cccs2)=N/C1=C\c1ccc(-c2ccccc2Cl)o1	-7.9*	i	-21	i	i	-2.9	141*	0.11*
CCOc1ccc(C(=O)N2CCN(S(=O)(=O)c3cccs3)CC2)c(OCC)c1	i	i	-11	i	i	0.16	.	.
COC(=O)C1=C(C)N=C2SCCC(=O)N2C1c1ccc(C(=O)OC)cc1 (configuration not stated)	i	-8.9*	-10	i	i	0.87	78*	0.15*
CSc1ccc(-c2cccc([N+](=O)[O-])c2)nn1	i	i	-22	i	i	0.36	.	.
O=C(CSc1ccc(-c2ccccc2)nn1)c1ccccc1	i	i	-6	i	i	-0.14	.	.
O=C(Nc1cc2c3c(c1)CC(=O)N3CCC2)c1ccc(F)cc1	i	i	-9	i	i	-0.49	.	.
CC(C)(C)C(=O)NC(=S)NNC(=O)c1ccncc1	i	i	0	i	i	0.91	.	.
Clc1ncnc2scc(-c3ccccc3)c12	i	i	-9	i	i	1.4	.	.
CCN1CCN(CCCNC(=O)c2ccc3c(c2)NC(=O)/C(=C\c2cccc(C)c2)S3)CC1	i	i	-33	i	i	-4.1	.	.
COc1ccc(N2CCN(S(=O)(=O)c3cc(C)ccc3OC)CC2)cc1	i	i	-17	i	i	-0.66	.	.
C=CCSc1nnc(-c2ccccc2N=Cc2c(C)[nH]n(-c3ccccc3)c2=O)c(=O)[nH]1	i	i	-22	i	i	1.4	.	.
COc1cccc2cc(C(C)N(CCCN3CCOCC3)C(=S)Nc3ccc(C)cc3)oc12 (configuration not stated)	i	-9.5*	-9	i	i	0.38	105*	i
